Source: PubChem BioAssay (several laboratories)
pCIP destab: compounds decreasing mouse p/CIP protein stability. decrease of EGFP signal, % at 10 µM. hit rate 0.01% among 290,000. Q05BA5. F442A p/CIP-EGFP cells, EGFP fluorescence, 16 h;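 active = EGFP signal decrease of at least 30% at 10 µM or well 3 SD below plate mean, unless failing retest; inactive = the rest, including hits failing retest or dose response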
JMJD2C inh: blocks human GASC-1 demethylase activity. hit rate 0.069% among 330,000. Q9H3R0. GST-JMJD2C(1-420) H3K9me3 demethylation, DELFIA europium. inhibition, % at 2.35 µM;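 active = more than half of a compound's replicate wells show inhibition beyond 50%, single wells judged on their own value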;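 also: signal counts dimethyl H3K9 product captured on neutravidin plate; 0% = median of DMSO wells and 100% = 0.3 times that DMSO median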
VLA-4 inh: inhibition in a human VLA-4 binding assay | hit rate 0.2% among 330,000 | VLA-4 expressing cells, ligand binding flow cytometry | inhibition, % (about 7 µM as worked out from the volumes in the protocol); in the data active = inhibition above about 50%
Arr AP2 block: human beta-arrestin and AP2 interaction inhibition | FITC-arrestin peptide / GST-AP2 beads, flow cytometry; AP2 beta2 appendage carries R879A mutation | inhibition, % at 10 µM | hit rate 0.31% among 340,000;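 active = inhibition above a set limit, near 3 SD of compounds lacking own fluorescence, cut at about 54% in these data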;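 also: plate controls were DMSO wells for no effect and 5 µM unlabelled arrestin peptide for full effect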
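Assay system: GST-AP2 R879A bound to glutathione beads, E. coli-expressed; Medium: PBS with 0.05% Tween 20 and 0.1% BSA; Also added: fluorescein-tagged arrestin peptide at 50 nM final; Timing: 12 min plus 1 h, RT; Measured by: flow cytometry, FL1 (488/535 nm); Evaluation: percent drop in bead-associated FITC signal.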
Arr AP2 CP1: blocks beta-arrestin peptide binding to human AP2. hit rate 2% among 1,300. GST-AP2 beads, FITC arrestin peptide binding, flow cytometry; GST-fused beta2-adaptin appendage, R879A mutant. shares compounds with Arr AP2 block. inhibition, % at 10 µM;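 active = inhibition above a set limit, roughly 3 SD of non-fluorescent compound noise, cut at about 38% in these data; inactive = inhibition at or below that limit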;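 also: loss of bead fluorescence from 50 nM FITC arrestin peptide bound to appendage; 0% = negative control wells and 100% = excess unlabelled arrestin peptide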
GST GSH counter: counter-screen for beta-arrestin AP2 inhibitors: GST-GSH bead binding | inhibition, % at 10 µM | shares compounds with Arr AP2 block | AID 588338 | GST-fluorescein binding to GSH beads, fluorescence | hit rate 2% among 1,300;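 active = inhibition above 50%, about 3 SD of the inhibition seen with non-fluorescent compounds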;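 also: fluorescein maleimide labelled GST captured on 4 micron glutathione beads; higher means more loss of bead fluorescence from quenching or blocked binding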
Starred values were filed as active, the others as inactive; nt = no result given. Shown are actives, neighbours in structure and some others; about 0.57% of the full set was active somewhere.

SMILES | pCIP destab | JMJD2C inh | VLA-4 inh | Arr AP2 block | Arr AP2 CP1 | GST GSH counter
COCCn1c(SCC(=O)NCc2ccco2)nnc1C(C)C | -8.3 | nt | 5.3 | -6.1 | nt | nt
O=C(N/N=C/c1cccc([N+](=O)[O-])c1)c1ccc(Br)cc1 | 3.0 | -14.2 | 4.3 | 6.5 | nt | nt
CN(CCOc1ccc(Cl)cc1)C(=O)c1cc(S(=O)(=O)N2CCOCC2)ccc1N1CCCC1 | nt | -10.9 | 11.8 | -0.7 | 20.2 | -8.3
CC(C(=O)Nc1ccc2c(c1)OCO2)c1ccc([N+](=O)[O-])cc1 (stereo not drawn) | -24.8 | -6.2 | -3.1 | 64.6* | 2.1 | -2.0
COc1ccc(OC)c(NC(=O)CN(c2ccc(C)cc2)S(=O)(=O)c2c(C)n[nH]c2C)c1 | -4.1 | -8.0 | -5.1 | 2.3 | nt | nt
COc1ccccc1C(=O)NC(=O)COC(=O)c1nc2nc(C)cc(C)n2n1 | nt | 0.1 | 5.5 | 59.8* | 4.1 | -7.2
CN(Cc1ccc(Cl)cc1)C(=O)c1cc(S(=O)(=O)N2CCOCC2)ccc1N1CCCC1 | nt | 0.8 | -6.6 | -8.7 | -2.3 | -13.4
CC(/C=C1\SC(=S)N(NC(=O)c2cccc(O)c2)C1=O)=C\c1ccccc1 | -5.9 | 2.1 | 9.7 | -2.4 | nt | nt
COc1ccc(C2(O)C(=O)Nc3ccc(C)cc32)cc1 (stereo not drawn) | -7.7 | 0.8 | -7.7 | 35.4 | nt | nt
CC[C@]12c3[nH]c4ccccc4c3CCN1C(=O)C(CC(=O)NCc1ccc(OC)c(OC)c1)C[C@@H]2C(=O)N1CCN(C(=O)C2CC2)CC1 (stereo partly drawn) | nt | -7.8 | 23.1 | 12.3 | nt | nt
Cc1ccccc1OCCCC(=O)Nc1ccc2c(c1)OCO2 | 0.5 | 4.1 | 16.4 | 3.9 | nt | nt
Cc1ccc2c(c1)N(CCC(=O)NCc1ccc3c(c1)OCO3)C(=O)CO2 | 9.3 | 1.9 | 1.6 | 2.7 | nt | nt
CN(C)S(=O)(=O)c1cc(NC(=O)COC(=O)C2CSC3(C)CCC(=O)N23)ccc1Cl (stereo not drawn) | -0.3 | -0.6 | -2.3 | 8.3 | -5.4 | -9.9
CCn1nc(NS(=O)(=O)c2cccc3nonc23)c2cc3ccc(C)cc3nc21 | 10.0 | -31.6 | 8.5 | 67.7* | -2.1 | 8.3
CC1=CC(C)(C)Nc2ccc(OC(=O)c3cccnc3)cc21 | -45.6 | 0.5 | 9.3 | 15.7 | nt | nt
Cc1cc(C)nc(NC(=O)c2ccc(Cl)cc2)n1 | 3.4 | -3.5 | -7.9 | 9.9 | nt | nt
CC(CNC(=O)c1cc(COc2c(F)cccc2F)on1)c1ccccc1 (stereo not drawn) | 1.6 | 13.7 | -0.9 | -12.4 | nt | nt
S=C(Nc1ccc(Oc2ccccc2)cc1)NC1CCCCC1 | -14.6 | -1.8 | -2.1 | 3.7 | nt | nt
CCOc1ccc(S(=O)(=O)N2CCCCC2)cc1NC(=O)c1cccnc1OCC | nt | -6.0 | 5.6 | 14.4 | -7.0 | 14.5
CC(C)(C)Nc1nc(SCC(=O)Nc2ccccc2Cl)nc(N2CCOCC2)n1 | -0.8 | -0.7 | -2.0 | -3.9 | nt | nt
COc1cc(C)c(S(=O)(=O)N2CCCC2)cc1C(C)C | -25.7 | -19.6 | 16.9 | 57.2* | -4.9 | 2.3
Cc1nc(SCc2ccccc2)c2oc3ccccc3c2n1 | -39.4 | -12.0 | 15.8 | -10.4 | nt | nt
CCC(=O)Nc1ccc(S(=O)(=O)Nc2nccs2)cc1 | -10.4 | -16.0 | -1.6 | 1.7 | nt | nt
CCOC(=O)N1CCN(C(=O)CSc2nc(=O)n3cc(C)ccc3n2)CC1 | nt | 3.5 | -22.2 | 2.5 | nt | nt
COc1ccc(N(CC(=O)Nc2ccc(C)cc2)S(=O)(=O)c2c(C)noc2C)cc1 | 0.1 | 8.9 | 0.4 | -19.4 | nt | nt
SMILES | pCIP destab | JMJD2C inh | VLA-4 inh | Arr AP2 block | Arr AP2 CP1 | GST GSH counter
CC1Cc2ccccc2N1S(=O)(=O)c1cnc(Cl)c(Br)c1 (stereo not drawn) | 16.8 | 0.4 | 12.2 | -1.6 | nt | nt
COc1cccc(C(=O)O/N=C(\N)c2ccncc2)c1 | -3.1 | 1.3 | 8.9 | 29.8 | nt | nt
CN(C)c1ncc(C2=C(Cl)C(=O)C(N3CCCC3)=C(Cl)C2=O)s1 | nt | nt | 26.0 | 88.2* | 77.1* | 27.0
CC(C)OCCCn1c(-c2ccco2)nc2nc3ccccc3nc21 | -16.5 | 4.5 | -15.8 | 16.7 | nt | nt
Cc1cccc(C(=O)Oc2ccc(/C=N/NC(=O)Cc3ccc([N+](=O)[O-])cc3)cc2)c1 | -1.6 | 1.7 | 5.3 | 105.5* | -2.8 | 58.7*
COc1cc([N+](=O)[O-])ccc1NC(=O)Nc1cnccn1 | 4.6 | 5.4 | -2.3 | 6.8 | nt | nt
CCOC(=O)c1c(NC(N)=O)sc(C)c1C | 10.7 | 13.1 | 9.1 | 1.7 | nt | nt
CCOc1ncccc1C(=O)Nc1cc(S(=O)(=O)N2CCOCC2)ccc1OCC(F)(F)F | nt | -3.7 | -5.6 | 29.2 | 0.7 | 9.5
CN(C)c1ccc(C(CNS(=O)(=O)c2ccc3ccccc3c2)c2c[nH]c3ccccc23)cc1 (stereo not drawn) | 8.5 | 1.3 | -23.9 | 5.5 | nt | nt
CCOC(=O)c1cnc(SCC(=O)N2CCN(C(=O)c3ccco3)CC2)nc1N | -0.4 | 35.7 | -10.9 | -5.1 | nt | nt
COC(=O)C(Cc1ccc(O)cc1)NC(=O)NC12CC3CC(CC(C3)C1)C2 (stereo not drawn) | -11.1 | -1.2 | 3.8 | 23.9 | nt | nt
O=C(CN(Cc1cccs1)S(=O)(=O)c1ccc(S(=O)(=O)N2CCCCC2)cc1)Nc1ccccc1 | -10.0 | 4.7 | 12.5 | 101.8* | -1.8 | 3.3
O=C(Nc1ccc(Br)cc1)Nc1cnccn1 | -4.5 | 8.1 | nt | 14.7 | -5.3 | nt
CCOC(=O)c1c(C)[nH]c(C(=O)CN2C(=O)C(=O)N(CC(C)C)C2=O)c1C | 11.6 | 9.2 | 2.9 | 55.6* | 0.3 | -2.7
O=[N+]([O-])c1ccc(CN2CCN(c3ccc4ccccc4n3)CC2)cc1 | 4.3 | -15.0 | -16.2 | 54.2* | -2.3 | 2.0
COC(=O)c1c(C)oc2ccc(N(C(=O)Oc3ccccc3)S(=O)(=O)c3ccc(Cl)c([N+](=O)[O-])c3)cc12 | -18.9 | 17.9 | 15.6 | 7.9 | nt | nt
O=C(Oc1ccc(C(=S)N2CCCCC2)cc1)c1ccccc1 | -10.8 | 0.7 | 3.1 | 9.3 | nt | nt
CCOc1ccc(NS(=O)(=O)c2ccc(N)cc2)cc1 | 7.1 | -8.3 | 11.8 | 16.0 | nt | nt
COc1ccccc1C(C)NS(=O)(=O)c1ccc(Cl)nc1 (stereo not drawn) | nt | -2.3 | 8.6 | 7.3 | nt | nt
COc1ccc(S(=O)(=O)N2CCN(C)CC2)cc1NC(=O)c1ccccc1C | -2.7 | -3.6 | -10.8 | 26.2 | -1.4 | -3.5
CCOc1ccc(/C=C/C(=O)N(CC)CC(=O)Nc2ccc3c(c2)OCCO3)cc1OC | nt | 0.6 | 4.0 | -0.4 | nt | nt
Cc1ccc(Nc2nc(N)nc(CN3CCN(c4ccccc4F)CC3)n2)cc1 | 6.1 | -17.9 | 26.4 | 6.4 | nt | nt
O=C(NCCCN1CCN(c2ccccc2)CC1)C1CCCN(c2ncnc3c2nc2n3CCCCC2)C1 (stereo not drawn) | 0.1 | 1.3 | -0.8 | 37.3 | nt | nt
COc1cc(C(=O)NCc2nnc(SCC(=O)N3CCC(C)CC3)o2)cc(OC)c1OC | 1.3 | 27.2 | 1.9 | 1.4 | nt | nt
O=[N+]([O-])c1ccc(NS(=O)(=O)c2cccc3cccnc23)cc1 | 0.7 | 22.0 | 4.6 | 55.4* | -1.9 | -1.9
